These results are taken from ChEMBL document CHEMBL1148948, “Biotransformation of nobiletin by Aspergillus niger and the antimutagenic activity of a metabolite, 4'-hydroxy-5,6,7,8,3'-pentamethoxyflavone” (2004).

Active and inactive are the calls of the source. The calls are words filed in the database; no cut-off is given here.

Experiment [1] deals with Salmonella typhimurium. Kind of experiment: Antimutagenic activity in Salmonella Typhimurium TA1535 carrying pSK1002 containing umuC'-lacZ fused gene assessed as suppression of MeIQ-induced SOS response to alteration in DNA synthesis at 0.05 mM measured by beta-galactosidase activity by Umu test. The class given is functional, Salmonella enterica subsp. enterica serovar Typhimurium. In short, it runs like this:
(§1)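 S. typhimurium TA1535/pSK1002 (umuC′-′lacZ fusion on the plasmid). The overnight culture was diluted 50-fold in fresh TGA medium and grown at 37 °C to A600 0.25-0.30. SOS induction was read as β-galactosidase activity in Miller units. The S9 mix used rat liver S9 (phenobarbital/5,6-benzoflavone-pretreated males) with G-6-P, NADH and NADPH cofactors.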

The subject of experiment [2] is Salmonella typhimurium. Kind of experiment: Inhibition of activated MeIQ-induced SOS response to alteration in DNA synthesis in Salmonella Typhimurium TA1535 carrying pSK1002 containing umuC'-lacZ fused gene. The class given is functional, Salmonella enterica subsp. enterica serovar Typhimurium. The following applies: Salmonella enterica, read-out: ID50 (the source's name). In short, it runs like this: as §1

Experiment [3] deals with Salmonella typhimurium. Kind of experiment: Antimutagenic activity in Salmonella Typhimurium TA1535 carrying pSK1002 containing umuC'-lacZ fused gene assessed as suppression of 0.1 j/M2 UV light-induced SOS response to alteration in DNA synthesis at 0.05 mM measured by beta-galactosidase activity by Umu test. It counts as functional, Salmonella enterica subsp. enterica serovar Typhimurium. In short, it runs like this: as §1

Experiment [4] has as its system Salmonella typhimurium. Kind of experiment: Antimutagenic activity in Salmonella Typhimurium TA1535 carrying pSK1002 containing umuC'-lacZ fused gene assessed as suppression of Trp-P-1-induced SOS response to alteration in DNA synthesis at 0.6 mM measured by beta-galactosidase activity by Umu test. It counts as functional, Salmonella enterica subsp. enterica serovar Typhimurium. In short, it runs like this:
as §1

Experiment [5] has as its system Salmonella typhimurium. Kind of experiment: Antimutagenic activity in Salmonella Typhimurium TA1535 carrying pSK1002 containing umuC'-lacZ fused gene assessed as suppression of activated Trp-P-1-induced SOS response to alteration in DNA synthesis at 0.1 mM measured by beta-galactosidase activity by Umu test. It counts as functional, Salmonella enterica subsp. enterica serovar Typhimurium. In short, it runs like this:
as §1

Experiment [6] relates to Salmonella typhimurium. Briefly: Antimutagenic activity in Salmonella Typhimurium TA1535 carrying pSK1002 containing umuC'-lacZ fused gene assessed as suppression of MeIQ-induced SOS response to alteration in DNA synthesis at 0.1 mM measured by beta-galactosidase activity by Umu test. It counts as functional, Salmonella enterica subsp. enterica serovar Typhimurium. In short, it runs like this:
as §1

The subject of experiment [7] is Salmonella typhimurium. Briefly: Antimutagenic activity in Salmonella Typhimurium TA1535 carrying pSK1002 containing umuC'-lacZ fused gene assessed as suppression of MeIQ-induced SOS response to alteration in DNA synthesis at 0.3 mM measured by beta-galactosidase activity by Umu test. It counts as functional, Salmonella enterica subsp. enterica serovar Typhimurium. In short, it runs like this: as §1

Experiment [8] relates to Salmonella typhimurium. Kind of experiment: Antimutagenic activity in Salmonella Typhimurium TA1535 carrying pSK1002 containing umuC'-lacZ fused gene assessed as suppression of furyfuramide-induced SOS response to alteration in DNA synthesis measured by beta-galactosidase activity by Umu test. The class given is functional, organism-based. The following applies: Salmonella enterica subsp. enterica serovar Typhimurium. In short, it runs like this: as §1

The subject of experiment [9] is Salmonella typhimurium. Kind of experiment: Inhibition of Trp-P-1-induced SOS response to alteration in DNA synthesis in Salmonella Typhimurium TA1535 carrying pSK1002 containing umuC'-lacZ fused gene at 0.6 mM. Set-up: scale not given: the % may be the effect or the level left. The class given is functional, Salmonella enterica subsp. enterica serovar Typhimurium. In short, it runs like this: as §1

The test system of experiment [10] is Salmonella typhimurium. Kind of experiment: Antimutagenic activity in Salmonella Typhimurium TA1535 carrying pSK1002 containing umuC'-lacZ fused gene assessed as suppression of furyfuramide-induced SOS response to alteration in DNA synthesis at 0.3 mM measured by beta-galactosidase activity by Umu test. The class given is functional, Salmonella enterica subsp. enterica serovar Typhimurium. In short, it runs like this: as §1

Experiment [11] deals with Salmonella typhimurium. Kind of experiment: Inhibition of Trp-P-1-induced SOS response to alteration in DNA synthesis in Salmonella Typhimurium TA1535 carrying pSK1002 containing umuC'-lacZ fused gene. The class given is functional, Salmonella enterica subsp. enterica serovar Typhimurium. The following applies: Salmonella enterica, read-out: ID50 (the source's name). In short, it runs like this: as §1

Experiment [12] deals with Salmonella typhimurium. Briefly: Antimutagenic activity in Salmonella Typhimurium TA1535 carrying pSK1002 containing umuC'-lacZ fused gene assessed as suppression of furyfuramide-induced SOS response to alteration in DNA synthesis at 0.05 mM measured by beta-galactosidase activity by Umu test. The class given is functional, Salmonella enterica subsp. enterica serovar Typhimurium. In short, it runs like this:
as §1

Experiment [13] relates to Salmonella typhimurium. Kind of experiment: Antimutagenic activity in Salmonella Typhimurium TA1535 carrying pSK1002 containing umuC'-lacZ fused gene assessed as suppression of activated MeIQ-induced SOS response to alteration in DNA synthesis at 0.6 mM measured by beta-galactosidase activity by Umu test. The class given is functional, Salmonella enterica subsp. enterica serovar Typhimurium. In short, it runs like this:
as §1

The test system of experiment [14] is Salmonella typhimurium. Briefly: Antimutagenic activity in Salmonella Typhimurium TA1535 carrying pSK1002 containing umuC'-lacZ fused gene assessed as suppression of activated MeIQ-induced SOS response to alteration in DNA synthesis at 0.05 mM measured by beta-galactosidase activity by Umu test. The class given is functional, Salmonella enterica subsp. enterica serovar Typhimurium. In short, it runs like this:
as §1

Experiment [15] has as its system Salmonella typhimurium. Kind of experiment: Antimutagenic activity in Salmonella Typhimurium TA1535 carrying pSK1002 containing umuC'-lacZ fused gene assessed as suppression of 0.1 j/M2 UV light-induced SOS response to alteration in DNA synthesis at 0.1 mM measured by beta-galactosidase activity by Umu test. The class given is functional, Salmonella enterica subsp. enterica serovar Typhimurium. In short, it runs like this:
as §1

The subject of experiment [16] is Salmonella typhimurium. Briefly: Antimutagenic activity in Salmonella Typhimurium TA1535 carrying pSK1002 containing umuC'-lacZ fused gene assessed as suppression of furyfuramide-induced SOS response to alteration in DNA synthesis at 0.1 mM measured by beta-galactosidase activity by Umu test. It counts as functional, Salmonella enterica subsp. enterica serovar Typhimurium. In short, it runs like this: as §1

Experiment [17] relates to Salmonella typhimurium. Briefly: Antimutagenic activity in Salmonella Typhimurium TA1535 carrying pSK1002 containing umuC'-lacZ fused gene assessed as suppression of Trp-P-1-induced SOS response to alteration in DNA synthesis at 0.1 mM measured by beta-galactosidase activity by Umu test. The class given is functional, Salmonella enterica subsp. enterica serovar Typhimurium. In short, it runs like this: as §1

The test system of experiment [18] is Salmonella typhimurium. Briefly: Antimutagenic activity in Salmonella Typhimurium TA1535 carrying pSK1002 containing umuC'-lacZ fused gene assessed as suppression of Trp-P-1-induced SOS response to alteration in DNA synthesis at 0.3 mM measured by beta-galactosidase activity by Umu test. It counts as functional, Salmonella enterica subsp. enterica serovar Typhimurium. In short, it runs like this:
as §1

Take `COc1cc(-c2cc(=O)c3c(OC)c(OC)c(OC)c(OC)c3o2)ccc1O`: the Activity in the experiment with Salmonella typhimurium [1] is recorded as 267.7 Miller_unit; with Salmonella typhimurium [3] it was 574.1 Miller_unit; in the experiment on Salmonella typhimurium [4], 168.9 Miller_unit; in the experiment with Salmonella typhimurium [5], 233.2 Miller_unit; in the experiment on Salmonella typhimurium [6], 232.6 Miller_unit; in the experiment with Salmonella typhimurium [7], 195.3 Miller_unit. In addition, the Activity is reported as 72.4% in the experiment on Salmonella typhimurium [9]; 489.9 Miller_unit with Salmonella typhimurium [10]; 551.2 Miller_unit in the experiment on Salmonella typhimurium [12]; 224.2 Miller_unit with Salmonella typhimurium [13]; 394 Miller_unit with Salmonella typhimurium [14]; 551.9 Miller_unit with Salmonella typhimurium [15]. In addition, the Activity with Salmonella typhimurium [16] worked out at 511.2 Miller_unit; in the experiment on Salmonella typhimurium [17], 285.4 Miller_unit; in the experiment with Salmonella typhimurium [18] it was 219.1 Miller_unit. Moreover, the values for the IC50 in the experiment on Salmonella typhimurium [2] and in the experiment with Salmonella typhimurium [11] were 300 µM and 160 µM, respectively. The result with Salmonella typhimurium [8] was Active.
